According to publication PMC5515376 (Nature, 2016):
pEC50, pIC50: −log10 of the molar value. “Also recorded” adds a separate entry of the source. Where two headings read alike, the source gives them in different places.

How the values were obtained:
P. falciparum Dd2 = assay: In vitro P. falciparum blood-stage growth inhibition assay; format: cell-based, Plasmodium falciparum
[1] = tested on: P. falciparum CYTb^G33V strain; assay: Growth inhibition, P. falciparum CYTb^G33V mutant strain; format: cell-based, Plasmodium falciparum
[2] = tested on: PfscDHODH (P. falciparum line expressing S. cerevisiae DHODH); assay: Growth inhibition, PfscDHODH transgenic line; format: cell-based, Plasmodium falciparum; settings: relative to Dd2
Method in brief: (§1)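 Asexual blood-stage parasites were cultured to 3–8% parasitaemia, counted on Giemsa smears, and diluted in medium to 2.0% parasitaemia and 2.0% haematocrit. This suspension was added to compound dispensed from DMSO, giving a final 1% parasitaemia and 1% haematocrit, with mefloquine as control. Plates were incubated for 72 h at 37 °C. Growth was read by SYBR Green I fluorescence in Tris/EDTA/saponin/Triton X-100 lysis buffer.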

TM90C6B strain = assay: Growth inhibition, TM90C6B strain; format: cell-based, Plasmodium falciparum; settings: TM90C6B strain (atovaquone resistant)
[3] = tested on: P. berghei (ANKA) liver stage; assay: In vitro P. berghei liver-stage assay; format: cell-based, Plasmodium berghei; settings: read-out: EC50, liver stages; in vitro
Method in brief: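 HepG2 cells (~17,500 per well, in duplicate) were cultured 18–24 h, then the medium was exchanged and compound added. After 1 h, 4,000 P. berghei ANKA GFP–luc sporozoites per well were added, freshly dissected from A. stephensi mosquitoes. Plates were spun 10 min at 1,000 r.p.m. and incubated 48 h at 37 °C. Parasite load was read by Bright-Glo luminescence.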

recombinant human DHODH = recombinant human DHODH (Homo sapiens, UniProt Q02127); assay: Human DHODH biochemical assay
Method in brief: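 Recombinant human DHODH at 13 nM was tested against a 20-point inhibitor dilution series. Reactions contained 1 mM L-dihydroorotate (excess), 100 µM dodecylubiquinone as electron acceptor and 60 µM 2,6-dichloroindophenol as indicator, in 50 mM Tris-HCl pH 8.0, 150 mM KCl and 0.1% Triton X-100. Reactions ran 20 min at 25 °C and were read at OD600.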

[4] = tested on: parasite cytosolic Na^+ concentration; assay: Parasite cytosolic Na+ concentration measurement; format: cell-based, Plasmodium falciparum; settings: after treatment
[5] = tested on: P. berghei (ANKA GFP-luc) blood-stage parasites; assay: In vivo P. berghei blood-stage assay; parameters: species or system Plasmodium berghei; settings: CD-1 mice; single 100 mg kg^−1 dose; parasites re-emerge very quickly
[6] = tested on: Mammalian cells (HepG2, A549, and HEK293); assay: Mammalian cell cytotoxicity; format: cell-based; settings: initial characterization
Method in brief: (§2)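 HepG2, A549 or HEK293 cells were grown in DMEM with 10% FBS and 1% antibiotic–antimycotic and tested mycoplasma-free. Cells (1 × 10^6) were seeded one day before treatment. They were exposed to ascending compound doses for 72 h, and viability was read by CellTiter-Glo.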

P. falciparum NITD609^R = assay: Blood-stage growth inhibition, P. falciparum NITD609^R strain; format: cell-based, Plasmodium falciparum
Method in brief: as §1

Solubility assay in PBS = format: physicochemical
Method in brief: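 Compound was prepared at 100 µM in triplicate, both in 100% DMSO and in PBS pH 7.4 with 1% DMSO. Samples were shaken at 750 r.p.m. for 18 h at room temperature. Analysis was by UPLC–MS with single-ion detection. PBS response was fitted to a two-point calibration built from the DMSO samples.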

[7] = tested on: P. falciparum 3D7 stage IV–V gametocytes; assay: In vitro transmission-blocking assay; format: cell-based, Plasmodium falciparum; settings: read-out: EC50, late-sexual blood stages; in vitro
Method in brief: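 3D7 cultures were treated 3 days with 50 mM N-acetyl-D-glucosamine to remove asexual parasites. Stage IV–V gametocytes were then isolated on a discontinuous Percoll gradient. Gametocytes (1.0 × 10^5 per well) were incubated with compound for 72 h. Viability was measured by CellTiter-Glo luminescence.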

[8] = Metabolic stability assay, mouse liver microsomes; format: in vitro ADME
Method in brief: (§3)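 Liver microsomes (0.2 mg ml−1) were incubated with compound (0.5 and 5 µM) plus NADPH for 0, 10 and 90 min. Human microsomes or mouse CD-1 microsomes were used, as named in each line. Compound depletion was measured by LC–MS/MS and used to estimate Km, Vmax and half-life.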

[9] = Metabolic stability assay, human liver microsomes; format: in vitro ADME
Method in brief: as §3

HepG2 cell line = assay: Mammalian cell cytotoxicity assay; format: cell-based, human
Method in brief: as §2

[10] = Mouse pharmacokinetics assay; format: in vivo; settings: CD-1 mice
Method in brief: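 Female CD-1 mice received single intravenous and oral doses. Parameters were estimated by non-compartmental analysis.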

hERG channel = hERG channel (Homo sapiens, UniProt Q12809); assay: hERG channel inhibition assay; format: cell-based; settings: read-out: hERG IC50; IKr
Method in brief: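 hERG current was measured in hERG-expressing cell lines by automated patch clamp (QPatch-HTX).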

[11] = read-out: PfDd2 EC50, asexual blood-stage parasites (Dd2), SAR table
[12] = read-out: EC50, asexual blood stages, in vitro

Sequence of recombinant human DHODH (Q02127 whole entry): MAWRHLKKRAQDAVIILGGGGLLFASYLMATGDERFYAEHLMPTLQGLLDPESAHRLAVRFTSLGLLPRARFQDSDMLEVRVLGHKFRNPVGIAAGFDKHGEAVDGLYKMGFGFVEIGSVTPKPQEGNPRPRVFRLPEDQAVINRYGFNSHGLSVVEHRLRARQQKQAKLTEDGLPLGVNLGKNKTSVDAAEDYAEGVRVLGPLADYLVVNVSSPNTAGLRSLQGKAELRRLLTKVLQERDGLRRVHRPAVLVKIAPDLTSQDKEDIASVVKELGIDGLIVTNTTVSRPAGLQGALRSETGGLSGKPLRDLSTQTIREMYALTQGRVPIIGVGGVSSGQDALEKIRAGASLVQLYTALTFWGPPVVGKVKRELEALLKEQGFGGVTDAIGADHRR
Sequence of hERG channel (Q12809 whole entry): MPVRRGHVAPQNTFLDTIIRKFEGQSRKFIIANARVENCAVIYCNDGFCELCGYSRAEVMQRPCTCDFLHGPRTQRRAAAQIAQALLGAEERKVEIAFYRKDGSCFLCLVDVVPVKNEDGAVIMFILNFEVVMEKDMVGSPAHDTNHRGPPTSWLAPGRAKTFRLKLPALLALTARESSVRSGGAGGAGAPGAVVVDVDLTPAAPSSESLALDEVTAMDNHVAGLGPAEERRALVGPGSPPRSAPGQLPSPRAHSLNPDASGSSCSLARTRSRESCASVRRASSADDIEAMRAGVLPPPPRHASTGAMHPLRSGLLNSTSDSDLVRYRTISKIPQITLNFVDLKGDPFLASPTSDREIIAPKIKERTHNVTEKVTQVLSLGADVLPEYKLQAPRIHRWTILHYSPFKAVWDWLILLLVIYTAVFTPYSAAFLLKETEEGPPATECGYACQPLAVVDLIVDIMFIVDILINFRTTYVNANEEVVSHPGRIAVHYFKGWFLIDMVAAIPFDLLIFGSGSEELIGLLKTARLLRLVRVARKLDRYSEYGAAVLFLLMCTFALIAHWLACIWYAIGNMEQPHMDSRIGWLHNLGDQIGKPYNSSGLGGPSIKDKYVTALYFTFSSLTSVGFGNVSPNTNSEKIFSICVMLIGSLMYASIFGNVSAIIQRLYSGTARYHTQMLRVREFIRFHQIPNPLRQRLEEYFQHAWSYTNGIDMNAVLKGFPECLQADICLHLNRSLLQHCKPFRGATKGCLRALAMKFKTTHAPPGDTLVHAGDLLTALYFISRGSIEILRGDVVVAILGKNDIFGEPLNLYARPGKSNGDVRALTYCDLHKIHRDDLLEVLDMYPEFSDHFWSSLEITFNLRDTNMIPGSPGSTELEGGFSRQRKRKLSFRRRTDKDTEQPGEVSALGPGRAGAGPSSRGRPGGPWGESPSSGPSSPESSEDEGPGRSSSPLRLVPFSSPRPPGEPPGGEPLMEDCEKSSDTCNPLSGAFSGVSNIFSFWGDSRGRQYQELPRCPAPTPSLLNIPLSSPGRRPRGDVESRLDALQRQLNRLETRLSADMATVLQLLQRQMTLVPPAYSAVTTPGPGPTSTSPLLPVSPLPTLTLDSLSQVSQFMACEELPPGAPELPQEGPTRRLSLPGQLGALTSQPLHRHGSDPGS

Work on `COc1ccc(NC(=O)N2CCCCN3[C@H](CN4CCC4)[C@H](c4ccc(C#Cc5ccccc5)cc4)[C@@H]3C2)cc1` [BRD8493] yielded a pEC50 (P. falciparum Dd2; [11]) of 6.94.

For `COc1ccc(NC(=O)N2CCCN3[C@H](CO)[C@H](c4ccc(C#Cc5ccccc5)cc4)[C@@H]3C2)cc1` [BRD9599], the pEC50 (P. falciparum Dd2; [11]) was 6.07.

For `CCCNC(=O)N1[C@H](C#N)[C@H](c2ccc(C#Cc3cccc(F)c3)cc2)[C@H]1CO` [BRD7539], the Change in potency [1] was “unaffected”, the pEC50 (P. falciparum Dd2; [12]) was 8.00 and the “Potency against PfscDHODH” value [2] was “markedly reduced potency; also recorded: selectively reduced potency”. For the same molecule, the Change in potency (TM90C6B strain) was “unaffected”, the pEC50 [3] was 7.82 and the “Inhibition of human DHODH orthologue” value (recombinant human DHODH) was “no inhibition”.

In the case of `OC(c1cc(C(F)(F)F)nc2c(C(F)(F)F)cccc12)C1CCCCN1` (stereo not shown) [mefloquine], the “Parasite cytosolic Na^+ concentration” value [4] was “constant”.

With `C[C@H]1[C@H](OC(=O)CCC(=O)O)O[C@@H]2O[C@@]3(C)CC[C@H]4[C@H](C)CC[C@@H]1[C@@]24OO3` [artesunate, reference compound] the Effect on parasites [5] was “rapid suppression of parasites” and the “Parasite cytosolic Na^+ concentration” value [4] was “constant”.

With `COc1ccc(-c2ccccc2[C@H]2[C@@H](C#N)N(C(=O)C3CCCC3)[C@H]2CO)cc1` [BRD0026] the pEC50 (P. falciparum Dd2; [12]) was 6.46, the “Cytotoxicity (in words)” value [6] was “low cytotoxicity” and the “Potency against Pf NITD609^R” value (P. falciparum NITD609^R; relative to Dd2) was “selectively reduced potency”. The pEC50 (P. falciparum NITD609^R; strain carrying a point mutation in P. falciparum ATPase4) was 5.75, the “Solubility (in words)” value (Solubility assay in PBS; initial characterization) was “good solubility” and the “Parasite cytosolic Na^+ concentration” value [4] was “rapid increase”. The pEC50 [7] was 5.70.

Work on `COc1ccc(NC(=O)N2CCCCN3[C@H](CO)[C@H](c4ccc(C#Cc5ccccc5)cc4)[C@]3(CO)C2)cc1` [BRD2936] yielded a pEC50 (P. falciparum Dd2; [11]) of 5.73.

For `COc1ccc(NC(=O)N2CCCCN3[C@H](COCCC(=O)O)[C@H](c4ccc(C#Cc5ccccc5)cc4)[C@@H]3C2)cc1` [BRD3316], the pEC50 (P. falciparum Dd2; P. falciparum (Dd2), Blood stage) was 7.72, the pEC50 (P. falciparum Dd2; read-out: Pf, Dd2 EC50, blood stage) was 7.64 and the pEC50 (P. falciparum Dd2; [11]) was 7.66. For the same molecule, the “Mouse Clint” value [8] was 38 µL/min/mg, the “Human Clint” value [9] was 34 µL/min/mg and the Cytotoxicity (HepG2 cell line; HepG2 cell line) was “no significant cytotoxicity”. The CC50 (HepG2 cell line; read-out: HepG2 CC50, 72 h) was > 50000 nM, the PBS solubility (Solubility assay in PBS; PBS pH 7.4 with 1% DMSO) was 91 µM and the AUC0-inf ([10]; IV (3.2) mg/kg) was 13.2 µM·h. The CL ([10]; IV (3.2) mg/kg) was 7.1 mL/min/kg, the MRT0-inf ([10]; IV (3.2) mg/kg) was 3.3 h and the T1/2 ([10]; IV (3.2) mg/kg) was 2.3 h. The Vss ([10]; IV (3.2) mg/kg) was 1.4 L/kg, the AUC0-inf ([10]; PO (13) mg/kg) was 33.5 µM·h and the Cmax ([10]; PO (13) mg/kg) was 6.8 µM. For the same molecule, the F ([10]; PO (13) mg/kg) was 63%, the MRT0-inf ([10]; PO (13) mg/kg) was 3.9 h and the T1/2 ([10]; PO (13) mg/kg) was 2.4 h. The Tmax ([10]; PO (13) mg/kg) was 1 h, the AUC0-t ([10]; PO (13) mg/kg, t = 24 h) was 33.5 ^¶ µM*hr and the pIC50 (hERG channel) was < 5.00.
